Results: ChEMBL document CHEMBL2412956, “Synthesis and biological activity evaluation of 5-pyrazoline substituted 4-thiazolidinones” (Eur J Med Chem, 2013)

Tested on: OVCAR-4
Test: Cytotoxicity against human OVCAR4 cells assessed as cell growth at 10 uM after 48 hrs by SRB assay relative to control
Type: functional
Details: OVCAR-4, 48 h, read-out: Activity
Outline: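 This was the NCI primary screen, with compound added once at 10⁻⁵ M and cultures incubated for 48 h. The endpoint was sulforhodamine B protein staining. Results are expressed as percent growth of treated cells relative to untreated control cells.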

`COc1ccc(C2CC(c3ccc4ccccc4c3)=NN2C2SC(=O)N(CN3CCOCC3)C2=O)cc1` (stereo unspecified) was tested, and the growth at 10 µM was 67.5%.
